# Data: PMC8897028 (Acta Pharmaceutica Sinica. B, 2021)
# Columns and labels:
# hTRPA1 = hTRPA1 (Homo sapiens, UniProt O75762); assay: whole-cell patch-clamp of TRPA1 currents in HEK293 cells; assay type: cell-based; settings: ruthenium red 20 μmol/L; current activated by AITC 300 μmol/L
# Outline: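 Human channel cDNAs were transiently transfected into HEK293 cells with Lipofectamine 2000. EGFP-positive cells were recorded whole-cell 18 h later at 22–24 °C with ~4.0 MΩ fire-polished pipettes. Cells were held at 0 mV with 500-ms ramps from −100 to +100 mV every 2 s. Test compound in perfusion solution was co-applied with agonist, and average current inhibition was summarised; n = 4–6.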
# hTRPV3 = molecular target: T1, hTRPV3 (Homo sapiens, UniProt Q8NET8); assay: inside-out single-channel recordings of HEK293 cells overexpressing hTRPV3; assay type: biochemical
# T1 sequence (Q8NET8 1-790): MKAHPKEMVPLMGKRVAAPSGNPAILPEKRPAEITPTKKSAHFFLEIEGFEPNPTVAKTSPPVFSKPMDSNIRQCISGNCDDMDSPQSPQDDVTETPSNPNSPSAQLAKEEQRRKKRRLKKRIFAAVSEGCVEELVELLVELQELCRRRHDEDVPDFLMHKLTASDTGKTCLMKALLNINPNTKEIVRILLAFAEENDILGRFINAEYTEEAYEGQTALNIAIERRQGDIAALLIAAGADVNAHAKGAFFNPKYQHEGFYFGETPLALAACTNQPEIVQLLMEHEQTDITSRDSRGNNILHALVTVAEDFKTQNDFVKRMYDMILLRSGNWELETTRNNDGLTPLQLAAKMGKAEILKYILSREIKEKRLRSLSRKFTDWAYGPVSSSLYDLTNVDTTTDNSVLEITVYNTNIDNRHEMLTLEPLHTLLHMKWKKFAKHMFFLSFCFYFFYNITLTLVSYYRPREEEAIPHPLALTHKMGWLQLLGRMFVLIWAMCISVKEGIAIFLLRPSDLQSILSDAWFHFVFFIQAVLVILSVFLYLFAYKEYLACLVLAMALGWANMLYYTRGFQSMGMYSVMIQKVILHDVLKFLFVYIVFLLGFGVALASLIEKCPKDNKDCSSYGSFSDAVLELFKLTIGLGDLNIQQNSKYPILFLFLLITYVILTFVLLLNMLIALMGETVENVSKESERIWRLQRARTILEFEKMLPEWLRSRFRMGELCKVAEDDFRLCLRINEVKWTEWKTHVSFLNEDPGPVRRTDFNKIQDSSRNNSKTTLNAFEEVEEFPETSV
# Outline: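 Inside-out patches from EGFP-identified HEK293 cells, 18 h after hTRPV3 transfection, used 6–10 MΩ pipettes. Patches were held at 0 mV, then stepped to +80 mV. Currents were sampled at 10 kHz, filtered at 2.9 kHz, at 22–24 °C. All-points histograms were Gaussian-fitted for conductance and mean open probability; n = 4.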
# [1] = test system: HEK293 cells expressing hTRPV3; assay: cell death assay; assay type: cell-based, human; settings: 12 h, n = 4
# Outline: (§1)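 HEK293 cells 12 h after hTRPV3 transfection, or HaCaT cells, were seeded in six-well plates, randomly split into 6 groups, and treated 12 h in culture medium. Cells were detached with 0.25% trypsin (HEK293 1 min; HaCaT 7 min), centrifuged, and stained 30 min in PBS with Hoechst and PI. Five random fields per group were imaged. Death ratio = PI-labelled over Hoechst-labelled nuclei, averaged over five images; n = 4.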
# mTRPV3 H426A = molecular target: T2, mTRPV3 H426A (Mus musculus, UniProt Q8K424, H426A); assay: whole-cell patch-clamp of mTRPV3 H426A mutant in HEK293 cells; assay type: cell-based
# T2 sequence (Q8K424 1-791 H426A): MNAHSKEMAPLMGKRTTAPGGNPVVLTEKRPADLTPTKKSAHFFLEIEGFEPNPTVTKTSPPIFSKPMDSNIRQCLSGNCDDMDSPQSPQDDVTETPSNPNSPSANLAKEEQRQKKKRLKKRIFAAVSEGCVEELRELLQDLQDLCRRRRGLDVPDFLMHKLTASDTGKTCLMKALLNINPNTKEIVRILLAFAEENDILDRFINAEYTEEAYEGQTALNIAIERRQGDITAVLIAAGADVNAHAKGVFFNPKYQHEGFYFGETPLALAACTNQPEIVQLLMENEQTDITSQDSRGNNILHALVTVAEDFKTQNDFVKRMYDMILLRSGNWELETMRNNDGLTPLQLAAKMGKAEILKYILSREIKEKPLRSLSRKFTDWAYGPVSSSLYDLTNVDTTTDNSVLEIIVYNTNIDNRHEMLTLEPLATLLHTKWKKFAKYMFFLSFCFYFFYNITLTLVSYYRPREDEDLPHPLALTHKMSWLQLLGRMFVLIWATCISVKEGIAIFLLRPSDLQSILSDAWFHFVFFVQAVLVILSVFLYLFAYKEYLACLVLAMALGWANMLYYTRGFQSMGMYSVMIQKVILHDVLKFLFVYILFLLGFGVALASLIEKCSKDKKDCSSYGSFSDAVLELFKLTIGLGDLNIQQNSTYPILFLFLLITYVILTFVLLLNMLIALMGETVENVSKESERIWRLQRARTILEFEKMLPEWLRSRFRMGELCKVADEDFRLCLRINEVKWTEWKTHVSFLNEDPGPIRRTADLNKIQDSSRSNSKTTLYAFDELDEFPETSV
# Outline: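 The sequence-confirmed site-directed mTRPV3 mutant was transiently expressed in HEK293 cells, and EGFP-positive cells were recorded whole-cell 18 h post-transfection. Cells were held at 0 mV with 500-ms ramps from −100 to +100 mV every 2 s, at 22–24 °C. Compounds were diluted in perfusion solution.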
# C57BL/6J mice = assay: ear swelling and chronic pruritus model induced by TRPV3 agonist carvacrol; assay type: in vivo, mouse; settings: 3% carvacrol only; recorded 1 h on day 7
# Outline: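 Male C57BL/6J mice, 8–10 weeks old, were acclimatised for at least one week at 22 ± 2 °C on a 12 h light/dark cycle. The right ear received topical 3% carvacrol in ethanol/olive oil (4/1, v/v) once daily for 6 days. Test compound (1.0 mmol/L in 50 μL solvent) was applied 30 min after carvacrol; vehicle was solvent with 1% DMSO. Scratching was recorded for 1 h on day 7; n = 6–8 mice per group.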
# HaCaT cells [2] = assay: cell death assay; assay type: cell-based, human; settings: carvacrol 300 μmol/L alone; 12 h
# Outline: as §1
# [3] = test system: HEK293 cells expressing hTRPV3; assay: cell proliferation MTT assay, HEK293 cells transfected with hTRPV3; assay type: cell-based, human; settings: carvacrol 300 μmol/L, 24 h
# Outline: (§2)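 hTRPV3-transfected HEK293 or HaCaT cells were plated at 5 × 10^3 per well for 24 h, then exposed 24 h to TRPV3 activator and/or inhibitor in culture medium. MTT (5 mg/mL solution) was added for 4 h. Medium was removed, formazan dissolved in DMSO, and absorbance read at 490 nm.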
# HaCaT cells [4] = assay: cell proliferation MTT assay, HaCaT cells; assay type: cell-based, human; settings: carvacrol 300 μmol/L, 24 h
# Outline: as §2
# Chain of hTRPA1 (O75762 whole entry, the tested form may be a part): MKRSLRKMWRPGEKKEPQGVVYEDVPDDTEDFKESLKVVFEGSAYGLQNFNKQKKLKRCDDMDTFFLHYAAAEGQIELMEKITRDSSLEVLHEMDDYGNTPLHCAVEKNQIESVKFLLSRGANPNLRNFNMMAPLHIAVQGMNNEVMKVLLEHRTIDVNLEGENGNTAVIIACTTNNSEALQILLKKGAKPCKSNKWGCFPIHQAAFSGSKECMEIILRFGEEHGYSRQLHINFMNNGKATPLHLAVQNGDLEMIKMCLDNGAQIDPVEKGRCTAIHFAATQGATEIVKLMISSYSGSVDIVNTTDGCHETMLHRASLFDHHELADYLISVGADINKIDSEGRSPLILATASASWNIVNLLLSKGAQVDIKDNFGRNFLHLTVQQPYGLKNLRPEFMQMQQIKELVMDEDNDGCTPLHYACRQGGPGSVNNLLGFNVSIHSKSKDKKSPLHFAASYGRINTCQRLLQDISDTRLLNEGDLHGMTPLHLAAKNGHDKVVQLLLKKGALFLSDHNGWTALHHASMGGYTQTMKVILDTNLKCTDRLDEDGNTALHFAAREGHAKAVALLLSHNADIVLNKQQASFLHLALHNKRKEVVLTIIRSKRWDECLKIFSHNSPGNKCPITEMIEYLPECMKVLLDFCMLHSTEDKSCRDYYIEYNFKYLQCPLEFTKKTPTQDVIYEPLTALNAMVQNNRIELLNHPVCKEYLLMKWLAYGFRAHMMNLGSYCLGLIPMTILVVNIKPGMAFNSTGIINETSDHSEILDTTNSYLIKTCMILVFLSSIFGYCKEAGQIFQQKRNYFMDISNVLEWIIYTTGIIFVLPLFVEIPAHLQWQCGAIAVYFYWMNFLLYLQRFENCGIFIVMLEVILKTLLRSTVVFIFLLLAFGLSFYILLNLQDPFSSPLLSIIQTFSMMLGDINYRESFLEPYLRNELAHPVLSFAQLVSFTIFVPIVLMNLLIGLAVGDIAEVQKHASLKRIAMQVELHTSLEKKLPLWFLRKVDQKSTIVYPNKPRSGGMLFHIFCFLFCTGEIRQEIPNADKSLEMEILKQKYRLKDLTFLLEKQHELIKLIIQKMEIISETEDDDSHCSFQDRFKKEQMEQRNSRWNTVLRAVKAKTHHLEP
structure (smiles),measurement,setting,value
"N.N.N.N.N.N.N.N.N.N.N.N.N.N.[Cl-].[Cl-].[Cl-].[Cl-].[Cl-].[Cl-].[O-2].[O-2].[Ru+3].[Ru+3].[Ru+4] [ruthenium red, reference compound]",inhibition of TRPA1 current,hTRPA1,inhibited
same,channel open probability,"hTRPV3; RR 20 μmol/L with carvacrol 300 μmol/L, from 26.9 ± 5.5%, n = 4",0.5 ± 0.4%
same,single-channel conductance,"hTRPV3; RR 20 μmol/L with carvacrol 300 μmol/L, from 175.2 ± 0.9 pS, n = 4",122.8 ± 5.5 pS
same,cell death ratio,[1]; ruthenium red positive control with carvacrol 300 μmol/L,14.3 ± 1.7%
"NCCOB(c1ccccc1)c1ccccc1 [2-APB, 2-aminoethoxydiphenyl borate, reference compound]",activation of H426A mutant channel,mTRPV3 H426A; 2-APB 50 μmol/L,not activated
"Cc1ccc(C(C)C)cc1O [carvacrol, reference compound]",increase of channel open probability versus vehicle,hTRPV3; carvacrol 300 μmol/L alone,about 90 fold
same,single channel conductance,hTRPV3; carvacrol 300 μmol/L alone,168.4 ± 2.1 pS
same,channel open probability,"hTRPV3; carvacrol 300 μmol/L alone, vehicle control 0.3 ± 0.2%",26.9 ± 5.5%
same,number of scratching bouts,C57BL/6J mice,113.0 ± 16.9
same,cell death ratio,"[1]; carvacrol 300 μmol/L alone, vehicle 5.3 ± 0.5%",21.1 ± 1.9%
same,cell death ratio,HaCaT cells [2],13.0 ± 2.1%
same,cell proliferation,[3],suppressed the cell proliferation
same,cell proliferation,HaCaT cells [4],suppressed the cell proliferation
same,activation of H426A mutant current,mTRPV3 H426A; carvacrol 300 μmol/L,activated
